Drawing on ChEMBL document CHEMBL1124464, “Peripherally acting enkephalin analogues. 2. Polar tri- and tetrapeptides” (1989), this text covers Inhibition, EC50 and ED50 for twelve molecules.

For the first assay, the system named is Mus musculus. The assay is described as follows: Antinociceptive activity of subcutaneously administered compound (30 mg) in acetic acid (AA) induced writhing mice. The assay is classed as functional.
Settings: not given
The procedure, abridged:
(§1)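 Male TFW mice, groups of five to six, given drug subcutaneously (10 mL kg-1), then ip acetic acid 0.6% at 25 mL kg-1. Writhes counted for 5 min beginning 15 min after acetic acid. ED50 = dose reducing writhes 50% versus vehicle, by linear regression.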
For orientation: An intraperitoneal irritant provokes the stretching counted in writhing tests.
The Inhibition is the share of the control response that was lost under treatment. A higher Inhibition goes with a strong effect. Regarding `CC(=O)O.CCN(CCc1ccc(S(N)(=O)=O)cc1)C(=O)CNC(=O)[C@@H](CCCN=C(N)N)NC(=O)[C@H](Cc1ccc(O)cc1)N=C(N)N`, the Inhibition stood at 0%.

For the next assay, the species on record is Cavia porcellus. The assay is described as follows: Inhibition of electrically induced contractions on the guinea pig ileum. In kind it is functional. The conditions noted are these: read-out: ED50 (the source's name). The procedure, abridged:
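Guinea pig ileum contractions evoked by coaxial stimulation at 0.1 Hz, 0.5-ms pulses, supramaximal voltage, recorded isometrically; dose-response curves built with 15-min washout between doses.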
Take `CC(=O)O.CCN(CCc1ccc(S(N)(=O)=O)cc1)C(=O)CNC(=O)[C@@H](CCCN=C(N)N)NC(=O)[C@@H](N)Cc1ccc(O)cc1`: the EC50 amounted to 11000 nM.
Same read-out and setting: next, `CC(=O)O.CCN(CCc1ccc(Br)cc1)C(=O)CNC(=O)[C@@H](CCCN=C(N)N)NC(=O)[C@@H](N)Cc1ccc(O)cc1`: less than 100 nM.
The same measure, in the same setting: next, `CC(=O)O.CCN(CCc1cccc2ccccc12)C(=O)CNC(=O)[C@@H](CCCN=C(N)N)NC(=O)[C@@H](N)Cc1ccc(O)cc1`: 75.9 nM.
The same measure, in the same setting: in the case of `CC(=O)O.CCN(CCc1ccc(S(N)(=O)=O)cc1)C(=O)CNC(=O)[C@@H](CCCN=C(N)N)NC(=O)[C@H](Cc1ccc(O)cc1)N=C(N)N` it was 4900 nM; in that of `CC(=O)O.CCN(CCc1ccncc1)C(=O)CNC(=O)[C@@H](CCCN=C(N)N)NC(=O)[C@@H](N)Cc1ccc(O)cc1`, 569 nM; in that of `CC(=O)O.CCN(CCc1cccc2ccccc12)C(=O)CNC(=O)[C@@H](CCCN=C(N)N)NC(=O)[C@H](Cc1ccc(O)cc1)N=C(N)N`, 30 nM.

For another assay, the system named is Rodentia sp. The assay can be described thus: Antinociceptive activity in the hot plate test (central activity) in rodents, when compound administered subcutaneously at 100 mg. The assay is classed as functional.
Settings: not given
The procedure, abridged: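 Male CFLP mice, groups of five to six, placed on a copper surface held at 55 °C; latency to paw licking/shaking or jumping recorded, 30-s cut-off. Drug given subcutaneously at 10 mL kg-1. ED50 = dose doubling response latency versus vehicle, by parallel-line probit analysis.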
As to `CC(=O)O.CCN(CCc1ccc(Br)cc1)C(=O)CNC(=O)[C@@H](CCCN=C(N)N)NC(=O)[C@@H](N)Cc1ccc(O)cc1`, the Inhibition was found to be 0%.

Another assay relates to Mus musculus. The assay can be described thus: Antinociceptive activity of subcutaneously administered compound in phenyl-p-benzoquinone induced writhing mice. The assay is classed as functional. The note with it: Mus musculus, sc; read-out: ED50. Summed up:
(§2)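 Groups of five to six female CD1 mice given drug subcutaneously (10 mL kg-1) 30 min before ip phenyl-p-benzoquinone 2.5 mg kg-1. Writhes (abdominal constrictions/hind-limb extensions) counted over 2.5 min from 10 min post-PBQ. ED50, the dose giving 50% fewer writhes than vehicle, from linear regression.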
As usually defined, the ED50 is the midpoint of the dose-response relation. For `CC(=O)O.CCN(CCc1cccc2ccccc12)C(=O)CNC(=O)[C@@H](CCCN=C(N)N)NC(=O)[C@@H](N)Cc1ccc(O)cc1`, the ED50 was 1.4 mg/kg.
The same measure, in the same setting: in the case of `CC(=O)O.CCN(CCc1cccc2ccccc12)C(=O)CNC(=O)[C@@H](CCCN=C(N)N)NC(=O)[C@H](Cc1ccc(O)cc1)N=C(N)N` it was 1.4 mg/kg.

A further assay has as its system Mus musculus. The assay is described as follows: Antinociceptive activity of subcutaneously administered compound (1 mg) in phenyl-p-benzoquinone induced writhing mice. The assay is classed as functional.
Settings: not given
Summed up: as §2
With `CC(=O)O.CCN(CCc1ccc2ccccc2c1)C(=O)CNC(=O)[C@@H](CCCN=C(N)N)NC(=O)[C@@H](N)Cc1ccc(O)cc1`, the Inhibition was 27%.
The same measure, in the same setting: in the case of `CC(=O)O.CCN(CCc1ccc([N+](=O)[O-])o1)C(=O)CNC(=O)[C@@H](CCCN=C(N)N)NC(=O)[C@@H](N)Cc1ccc(O)cc1` it was 0%; in that of `CC(=O)O.CCN(CCc1cccs1)C(=O)CNC(=O)[C@@H](CCCN=C(N)N)NC(=O)[C@@H](N)Cc1ccc(O)cc1`, 0%; in that of `CC(=O)O.CCN(CCc1ccco1)C(=O)CNC(=O)[C@@H](CCCN=C(N)N)NC(=O)[C@@H](N)Cc1ccc(O)cc1`, 0%.
The same measure, in the same setting: next, `CC(=O)O.CCN(CCc1ccc(Br)cc1)C(=O)CNC(=O)[C@@H](CCCN=C(N)N)NC(=O)[C@@H](N)Cc1ccc(O)cc1`: 10%.
Same read-out and setting: in the case of `CC(=O)O.CCN(CCc1ccc([N+](=O)[O-])o1)C(=O)CNC(=O)[C@@H](CCCN=C(N)N)NC(=O)[C@H](Cc1ccc(O)cc1)N=C(N)N` it was 17%; in that of `CC(=O)O.CCN(Cc1ccc(-c2ccccc2)cc1)C(=O)CNC(=O)[C@@H](CCCN=C(N)N)NC(=O)[C@@H](N)Cc1ccc(O)cc1`, 13%.

A further assay relates to Mus musculus. The assay is described as follows: Antinociceptive activity of perorally administered compound (20 mg) in phenyl-p-benzoquinone induced writhing mice. The assay is classed as functional.
Settings: not given
The procedure, abridged: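 Female CD1 mice (Charles River), groups of five to six, dosed orally by blunt intragastric needle (10 mL kg-1) 30 min before ip PBQ at 2.5 mg kg-1. Abdominal constrictions/hind-limb extensions were counted over 2.5 min starting 10 min after PBQ. ED50 is the dose halving writhes versus vehicle, estimated by linear regression.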
The molecule `CC(=O)O.CCN(CCc1ccc2ccccc2c1)C(=O)CNC(=O)[C@@H](CCCN=C(N)N)NC(=O)[C@@H](N)Cc1ccc(O)cc1` returned an Inhibition of 0%.
`CC(=O)O.CCN(CCc1ccc([N+](=O)[O-])o1)C(=O)CNC(=O)[C@@H](CCCN=C(N)N)NC(=O)[C@@H](N)Cc1ccc(O)cc1` displayed an Inhibition of 0%.
On the same count and under the same terms, in the case of `CC(=O)O.CCN(CCc1cccs1)C(=O)CNC(=O)[C@@H](CCCN=C(N)N)NC(=O)[C@@H](N)Cc1ccc(O)cc1` it was 21%; in that of `CC(=O)O.CCN(CCc1ccco1)C(=O)CNC(=O)[C@@H](CCCN=C(N)N)NC(=O)[C@@H](N)Cc1ccc(O)cc1`, 0%; in that of `CC(=O)O.CCN(CCc1ccc(Br)cc1)C(=O)CNC(=O)[C@@H](CCCN=C(N)N)NC(=O)[C@@H](N)Cc1ccc(O)cc1`, 0%.
Still for that read-out and setting: next, `CC(=O)O.CCN(CCc1cccc2ccccc12)C(=O)CNC(=O)[C@@H](CCCN=C(N)N)NC(=O)[C@@H](N)Cc1ccc(O)cc1`: 31%; `CC(=O)O.CCN(CCc1ccc([N+](=O)[O-])o1)C(=O)CNC(=O)[C@@H](CCCN=C(N)N)NC(=O)[C@H](Cc1ccc(O)cc1)N=C(N)N`: 15%; `CC(=O)O.CCN(Cc1ccc(-c2ccccc2)cc1)C(=O)CNC(=O)[C@@H](CCCN=C(N)N)NC(=O)[C@@H](N)Cc1ccc(O)cc1`: 0%.
Regarding `CC(=O)O.CCN(CCc1cccc2ccccc12)C(=O)CNC(=O)[C@@H](CCCN=C(N)N)NC(=O)[C@H](Cc1ccc(O)cc1)N=C(N)N`, the Inhibition amounted to 0%.

A further assay has as its system Mus musculus. The assay can be described thus: Antinociceptive activity in the hot plate test (central activity) in rodents, when compound administered subcutaneously at 50 mg. The assay is classed as functional.
Settings: not given
Summed up: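 Male CFLP mice (Hacking and Churchill), groups of five to six, dosed sc at 10 mL kg-1 and placed on a copper surface held at 55 °C. Signs of discomfort (paw licking/shaking, jumping) were scored, with a 30-s cut-off. ED50 is the dose doubling response latency versus vehicle, estimated by parallel-line probit analysis.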
For orientation: In hot-plate and tail-flick tests a longer latency is read as antinociception.
As for `CC(=O)O.CCN(CCc1cccc2ccccc12)C(=O)CNC(=O)[C@@H](CCCN=C(N)N)NC(=O)[C@@H](N)Cc1ccc(O)cc1`, the Inhibition worked out at 0%.
Still for that read-out and setting: in the case of `CC(=O)O.CCN(CCc1cccc2ccccc12)C(=O)CNC(=O)[C@@H](CCCN=C(N)N)NC(=O)[C@H](Cc1ccc(O)cc1)N=C(N)N` it was 0%.

The subject of the next assay is Mus musculus. The assay is described as follows: Antinociceptive activity of subcutaneously administered compound (3 mg) in acetic acid (AA) induced writhing mice. In kind it is functional.
Settings: not given
The procedure, abridged: as §1
`CC(=O)O.CCN(CCc1ccncc1)C(=O)CNC(=O)[C@@H](CCCN=C(N)N)NC(=O)[C@@H](N)Cc1ccc(O)cc1` showed an Inhibition of 0%.

For another assay, the system named is Mus musculus. The assay is described as follows: Antinociceptive activity of subcutaneously administered compound (100 mg) in acetic acid (AA) induced writhing mice. In kind it is functional.
Settings: not given
The procedure, abridged:
as §1
The molecule `CC(=O)O.CCN(CCc1ccc(S(N)(=O)=O)cc1)C(=O)CNC(=O)[C@@H](CCCN=C(N)N)NC(=O)[C@@H](N)Cc1ccc(O)cc1` came in with an Inhibition of 0%.
The same measure, in the same setting: in the case of `CC(=O)O.CCN(CCc1ccc(Br)cc1)C(=O)CNC(=O)[C@@H](CCCN=C(N)N)NC(=O)[C@@H](N)Cc1ccc(O)cc1` it was 0%.
